In the RNAGym collection of RNA variant scans (doi:10.1002/anie.201605470):

B1: Osa-1-4 twister ribozyme (parent)
chain: CCGCCUAACACUGCCAAUGCCGGUCCCAAGCCCGGAUAAAAGUGGAGGGGGCGG

Variants of: B1
Experiment: self-cleavage, relative activity (ratio to wild type); higher = more cleavage; co-transcriptional
Method in brief: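 The 48 positions downstream of the cleavage site in a 54-nucleotide Oryza sativa twister ribozyme template were synthesised at 97 % wild-type base and 1 % of each other base. The template was transcribed in vitro at 37 °C for 2 h, with self-cleavage allowed during transcription. Reads with or without upstream sequence after deep sequencing marked cleavage status, and relative activity is fraction cleaved normalised to wild type.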

Compared with CCGCCUAACACUGCCAAUGCCGGUCCCAGGCCCGGAUAAAAGAGGAGGGGGCGG [A29G U43A], CCGCCUAACACUGCCAAUGCCGGUCCAAGGCCCGGAUAAAAGUGGAGGGGGCGG [A29G C27A] is lower in self-cleavage: 0.07 for the first, 0.06 for the second.

First: CCGCCUAACACUGCCAAUGCCGGUCCUAGGCCCGGAUAAAAGUGGAGGGGGCGG [A29G C27U]
Second: CCGCCUAACACUGCCAAUGCCGGUCCGAGGCCCGGAUAAAAGUGGAGGGGGCGG [A29G C27G]
The self-cleavage of the first is lower: 0.05 for the first, 0.06 for the second.

Going from CCGCCUAACACUGCCAAUGCCGGUCCCAGGCCCGGAUAAAAGUGGAGGGCGCGG [A29G G50C] to CCGCCUAACACUGCCAAUGCCGGUCCCAGGCCCGGAUAAAAGUGGAGGGAGCGG [A29G G50A], the self-cleavage rises from 0.08 to 0.27.

Compared with CCGCCUAACACUGCCAAUGCCGGUCCCAGGCCCGGAUAAAAGUGGAGGGUGCGG [A29G G50U], CCGCCUAACACUACCAAUGCCGGUCCCAGGCCCGGAUAAAAGUGGAGGGGGCGG [A29G G13A] is lower in self-cleavage: 0.17 for the first, 0.04 for the second.

Going from CCGCCUAACACUCCCAAUGCCGGUCCCAGGCCCGGAUAAAAGUGGAGGGGGCGG [A29G G13C] to CCGCCUAACACUUCCAAUGCCGGUCCCAGGCCCGGAUAAAAGUGGAGGGGGCGG [A29G G13U], the self-cleavage rises from 0.01 to 0.03.

First: CCGCCUAACACUGCCAAUGCCAGUCCCAGGCCCGGAUAAAAGUGGAGGGGGCGG [A29G G22A]
Second: CCGCCUAACACUGCCAAUGCCCGUCCCAGGCCCGGAUAAAAGUGGAGGGGGCGG [A29G G22C]
The self-cleavage of the first is lower: 0.11 for the first, 0.12 for the second.

Going from CCGCCUAACACUGCCAAUGCCUGUCCCAGGCCCGGAUAAAAGUGGAGGGGGCGG [A29G G22U] to CCGCCUAACACUGCCAAUGCCGGUCCCAGCCCCGGAUAAAAGUGGAGGGGGCGG [A29G G30C], the self-cleavage falls from 0.06 to 0.03.

Going from CCGCCUAACACUGCCAAUGCCGGUCCCAGACCCGGAUAAAAGUGGAGGGGGCGG [A29G G30A] to CCGCCUAACACUGCCAAUGCCGGUCCCAGUCCCGGAUAAAAGUGGAGGGGGCGG [A29G G30U], the self-cleavage falls from 0.05 to 0.04.

First: CCGCCUAACACUGCCAAUGCCGGUCCCAGGCGCGGAUAAAAGUGGAGGGGGCGG [A29G C32G]
Second: CCGCCUAACACUGCCAAUGCCGGUCCCAGGCACGGAUAAAAGUGGAGGGGGCGG [A29G C32A]
The self-cleavage of the first is higher: 0.07 for the first, 0.04 for the second.

Compared with CCGCCUAACACUGCCAAUGCCGGUCCCAGGCUCGGAUAAAAGUGGAGGGGGCGG [A29G C32U], CCGCCUAACACUGCCAAUACCGGUCCCAGGCCCGGAUAAAAGUGGAGGGGGCGG [A29G G19A] is higher in self-cleavage: 0.06 for the first, 0.08 for the second.

First: CCGCCUAACACUGCCAAUCCCGGUCCCAGGCCCGGAUAAAAGUGGAGGGGGCGG [A29G G19C]
Second: CCGCCUAACACUGCCAAUUCCGGUCCCAGGCCCGGAUAAAAGUGGAGGGGGCGG [A29G G19U]
The self-cleavage of the first is lower: 0.06 for the first, 0.07 for the second.

Going from CCGCCUAACACUGCCAAUGCCGGUCCCAGGCCAGGAUAAAAGUGGAGGGGGCGG [A29G C33A] to CCGCCUAACACUGCCAAUGCCGGUCCCAGGCCGGGAUAAAAGUGGAGGGGGCGG [A29G C33G], the self-cleavage rises from 0.05 to 0.15.

First: CCGCCUAACACUGCCAAUGCCGGUCCCAGGCCUGGAUAAAAGUGGAGGGGGCGG [A29G C33U]
Second: CCGCCUAACACAGCCAAUGCCGGUCCCAGGCCCGGAUAAAAGUGGAGGGGGCGG [A29G U12A]
The self-cleavage of the first is lower: 0.07 for the first, 0.1 for the second.

Compared with CCGCCUAACACGGCCAAUGCCGGUCCCAGGCCCGGAUAAAAGUGGAGGGGGCGG [A29G U12G], CCGCCUAACACCGCCAAUGCCGGUCCCAGGCCCGGAUAAAAGUGGAGGGGGCGG [A29G U12C] is higher in self-cleavage: 0.04 for the first, 0.08 for the second.

First: CCGCCUAACACUGCCAAUGCCGGUCCCAGGCCCUGAUAAAAGUGGAGGGGGCGG [A29G G34U]
Second: CCGCCUAACACUGCCAAUGCCGGUCCCAGGCCCCGAUAAAAGUGGAGGGGGCGG [A29G G34C]
The self-cleavage of the first is lower: 0.05 for the first, 0.06 for the second.

Compared with CCGCCUAACACUGCCAAUGCCGGUCCCAGGCCCAGAUAAAAGUGGAGGGGGCGG [A29G G34A], CCGCCUAACACUGCCAAUGCCGGUCCCAGGCCCGGACAAAAGUGGAGGGGGCGG [A29G U37C] is higher in self-cleavage: 0.13 for the first, 0.28 for the second.

First: CCGCCUAACACUGCCAAUGCCGGUCCCAGGCCCGGAGAAAAGUGGAGGGGGCGG [A29G U37G]
Second: CCGCCUAACACUGCCAAUGCCGGUCCCAGGCCCGGAAAAAAGUGGAGGGGGCGG [A29G U37A]
The self-cleavage of the first is higher: 0.44 for the first, 0.32 for the second.

Going from CCGCCUAUCACUGCCAAUGCCGGUCCCAUGCCCGGAUAAAAGUGGAGGGGGCGG [A29U A8U] to CCGCCUAGCACUGCCAAUGCCGGUCCCAUGCCCGGAUAAAAGUGGAGGGGGCGG [A29U A8G], the self-cleavage rises from 0.05 to 0.11.

Compared with CCGCCUACCACUGCCAAUGCCGGUCCCAUGCCCGGAUAAAAGUGGAGGGGGCGG [A29U A8C], CCGCCUAACACUGCCAAUGCCGGUCCCAGGCCCGGAUAAAAGUGGAUGGGGCGG [A29G G47U] is lower in self-cleavage: 0.04 for the first, 0.03 for the second.

Going from CCGCCUAACACUGCCAAUGCCGGUCCCAGGCCCGGAUAAAAGUGGACGGGGCGG [A29G G47C] to CCGCCUAACACUGCCAAUGCCGGUCCCAGGCCCGGAUAAAAGUGGAAGGGGCGG [A29G G47A], the self-cleavage rises from 0.03 to 0.05.

Going from CCGCCUAACACUGCCAAUGCCGGUCCCAGGCCCGGAUAAAAGUGGAGGGGCCGG [A29G G51C] to CCGCCUAACACUGCCAAUGCCGGUCCCAGGCCCGGAUAAAAGUGGAGGGGUCGG [A29G G51U], the self-cleavage rises from 0.05 to 0.06.

First: CCGCCUAACACUGCCAAUGCCGGUCCCAGGCCCGGAUAAAAGUGGAGGGGACGG [A29G G51A]
Second: CCGCCUAACACUGCCAAUGCCGAUCCCAGGCCCGGAUAAAAGUGGAGGGGGCGG [A29G G23A]
The self-cleavage of the first is higher: 0.1 for the first, 0.07 for the second.

Going from CCGCCUAACACUGCCAAUGCCGCUCCCAGGCCCGGAUAAAAGUGGAGGGGGCGG [A29G G23C] to CCGCCUAACACUGCCAAUGCCGUUCCCAGGCCCGGAUAAAAGUGGAGGGGGCGG [A29G G23U], the self-cleavage rises from 0.04 to 0.05.

First: CCGCCUAACACUGCCAAUGCCGGUCCCAGGCCCGGAUAAAAGUGGAGGAGGCGG [A29G G49A]
Second: CCGCCUAACACUGCCAAUGCCGGUCCCAGGCCCGGAUAAAAGUGGAGGCGGCGG [A29G G49C]
The self-cleavage of the first is higher: 0.05 for the first, 0.04 for the second.

With CCGCCUAACACUGCCAAUGCCGGUCCCAGGCCCGGAUAAAAGUGGAGGUGGCGG [A29G G49U] the self-cleavage was 0.04.
